From ChEMBL document CHEMBL5260794, “Synthesis and biological evaluation of a new class of benzothiazines as neuroprotective agents” (Eur J Med Chem, 2017)
Values belong to the compound of their own block, whether it stands above or below them. Activity calls are given as the source filed them. No cut-off for these calls is given here.

Tests used:
Rattus norvegicus [1] = species: Rattus norvegicus; assay: Neuroprotective activity against oxygen glucose deprivation/reperfusion-induced Wistar rat cortical brain assessed as concentration required to reduce LDH release by measuring efficacy window; type: functional
Outline: (§1)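 Male Wistar rat cortical slices (400 μm) in oxygenated ACSF, pH 7.4, 1 h at room temperature, then 30 min at 37 °C. OGD for 30 min in glucose-free ACSF with 11 mM sucrose under 95% N₂/5% CO₂. Compound added in the reoxygenation buffer. Glutamate and LDH release measured. Mean ± SEM of at least four experiments, ANOVA with Dunnett test.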

SH-SY5Y [2] = assay: Neuroprotective activity against glutamate-induced toxicity in human SH-SY5Y cells assessed as reduction in sub G0/G1 phase cells at 10 uM pretreated for 1 hr followed by glutamate challenge measured after 24 hrs by propidium staining based flow cytometry; type: functional, cell-based; conditions: time 25.0 hrs
Outline: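 SH-SY5Y cells (2.5 x 10⁵ cells/mL) pretreated 1 h with compound, then given glutamate 50 mM for 24 h. Cells fixed in 70% ethanol (30 min, 4 °C), held at -20 °C for at least 24 h, stained with propidium iodide. Flow cytometry on at least 1x10⁴ cells, cell-cycle phases and sub-G₀/G₁ fraction quantified. 4 independent experiments.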

Rattus norvegicus [3] = species: Rattus norvegicus; assay: Neuroprotective activity against oxygen glucose deprivation/reperfusion-induced Wistar rat cortical brain assessed as reduction in glutamate release relative to control; type: functional; design: concentration or dose not given beside the values; outline: as §1
Rattus norvegicus [4] = species: Rattus norvegicus; assay: Neuroprotective activity against oxygen glucose deprivation/reperfusion-induced Wistar rat cortical brain assessed as reduction in LDH release relative to control; type: functional; design: concentration or dose not given beside the values; outline: as §1
SH-SY5Y [5] = assay: Neuroprotective activity against glutamate-induced toxicity in human SH-SY5Y cells assessed as reduction in cell shrinkage at 10 uM pretreated for 1 hr followed by glutamate challenge measured after 24 hrs by phase-contrast light microscopic analysis; type: functional, cell-based; conditions: time 25.0 hrs
Outline: (§2)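 SH-SY5Y cells attached 24 h, then pretreated 1 h with compound (0.1-10 μM) before glutamate 50 mM for 24 h. Viability by MTT. Morphology under phase-contrast microscope, scored by the USP 28 grade scale (0-4). Mean ± SEM of 4 independent experiments run in triplicate or quadruplicate, ANOVA with Dunnett test.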

SH-SY5Y [6] = assay: Neuroprotective activity against glutamate-induced toxicity in human SH-SY5Y cells assessed as reduction in grade 2 to 3 toxicity at 10 uM pretreated for 1 hr followed by glutamate challenge measured after 24 hrs by phase-contrast light microscopic analysis; type: functional, cell-based; conditions: time 25.0 hrs; outline: as §2
Rattus norvegicus [7] = species: Rattus norvegicus; assay: Inhibition of high voltage-activated calcium current in Wistar rat brain piriform cortex assessed as time required to inhibit barium current by whole cell patch clamp method; type: functional
Outline: (§3)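 Acutely dissociated P15-P22 Wistar rat piriform cortex neurons recorded whole-cell at holding -70 mV. 5 mM Ba²⁺ was the charge carrier, with a Cs methanesulfonate pipette. HVA currents evoked by step or ramp protocols from -60 mV. Compound applied by local perfusion (DMSO 0.02-0.67%). Peak I_Ba amplitude tracked over time, and concentration-response fitted with the sum of two Hill functions.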

Rattus norvegicus [8] = species: Rattus norvegicus; assay: Inhibition of high voltage-activated calcium current in Wistar rat brain piriform cortex assessed as blockade of barium current by whole cell patch clamp method; type: functional; outline: as §3
SH-SY5Y [9] = assay: Neuroprotective activity against 6-OHDA-induced toxicity in human SH-SY5Y cells assessed as reduction in ROS production at 0.1 to 10 uM by DCFH-DA staining based assay; type: functional, cell-based; conditions: dose 0.1-10 µM, TDE = time-dependent effect
Outline: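 SH-SY5Y cells loaded with DCFH-DA (5 μM, 30 min) and washed. Pretreated 1 h with compound (0.1-10 μM), then 6-OHDA 55 μM. Fluorescence (ex 485/em 535 nm) read at 1 h or 24 h and expressed as % inhibition of 6-OHDA-induced ROS. 4 independent experiments.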

SH-SY5Y [10] = assay: Neuroprotective activity against glutamate-induced toxicity in human SH-SY5Y cells assessed as reduction in ROS production at 0.1 to 10 uM by DCFH-DA staining based assay; type: functional, cell-based; conditions: dose 0.1-10 µM, time 24.0 hrs, TDE = time-dependent effect
Outline: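 SH-SY5Y cells loaded with DCFH-DA (5 μM, 30 min) and washed before treatment. Pretreated 1 h with compound (0.1-10 μM), then glutamate 50 mM. Fluorescence (ex 485/em 535 nm) read at 1 h or 24 h and expressed as % inhibition of glutamate-induced ROS. 4 independent experiments.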

Rattus norvegicus [11] = species: Rattus norvegicus; assay: Neuroprotective activity against oxygen glucose deprivation/reperfusion-induced Wistar rat cortical brain assessed as reduction in glutamate release by measuring minimal effective concentration; type: functional; outline: as §1
Rattus norvegicus [12] = species: Rattus norvegicus; assay: Inhibition of transient voltage-dependent sodium current in Wistar rat brain piriform cortex layer by whole cell patch clamp method; type: functional
Rattus norvegicus [13] = species: Rattus norvegicus; assay: Inhibition of transient voltage-dependent sodium current in Wistar rat brain piriform cortex layer assessed as negative shift of inactivation function at 15 uM by whole cell patch clamp method; type: functional
Rattus norvegicus [14] = species: Rattus norvegicus; assay: Inhibition of transient voltage-dependent sodium current in Wistar rat brain piriform cortex layer assessed as reduction in maximal current amplitude at 5 uM by whole cell patch clamp method; type: functional
Rattus norvegicus [15] = species: Rattus norvegicus; assay: Inhibition of transient voltage-dependent sodium current in Wistar rat brain piriform cortex layer assessed as reduction in maximal current amplitude at 15 uM by whole cell patch clamp method; type: functional
Rattus norvegicus [16] = species: Rattus norvegicus; assay: Inhibition of persistent voltage-dependent sodium current in Wistar rat brain piriform cortex layer at 5 uM by whole cell patch clamp method; type: functional
Rattus norvegicus [17] = species: Rattus norvegicus; assay: Inhibition of persistent voltage-dependent sodium current in Wistar rat brain piriform cortex layer at 15 uM by whole cell patch clamp method; type: functional
Rattus norvegicus [18] = species: Rattus norvegicus; assay: Inhibition of persistent voltage-dependent sodium current in Wistar rat brain piriform cortex layer at 50 uM by whole cell patch clamp method; type: functional

- IC50 (Rattus norvegicus [8]): 4.4 µM
SMILES: CCCN(CCC)/C(C)=N/C1=Nc2ccccc2CS1
- Efficacy (Rattus norvegicus [1]): 0.1 µM
- Activity (SH-SY5Y [2]): Active
- Activity (Rattus norvegicus [3]): 90.5%
- Activity (Rattus norvegicus [4]): 58.2%
- Activity (SH-SY5Y [5]): Active
- Activity (SH-SY5Y [6]): Active
- Time (Rattus norvegicus [7]): 128.2 ms
- Activity (SH-SY5Y [9]): Tde
- Activity (SH-SY5Y [10]): Tde
- MEC (Rattus norvegicus [11]): 1 µM

- IC50 (Rattus norvegicus [8]): 5.4 µM
SMILES: CCN(CC)/C(C)=N/C1=Nc2ccccc2CS1
- Efficacy (Rattus norvegicus [1]): 0.1 µM
- Activity (SH-SY5Y [2]): Active
- Activity (Rattus norvegicus [3]): 100%
- Activity (Rattus norvegicus [4]): 72.4%
- Activity (SH-SY5Y [5]): Active
- Activity (SH-SY5Y [6]): Active
- inhibition (Rattus norvegicus [12]): Dose-Dependent Effect
- Activity (Rattus norvegicus [13]): 11.8 mV
- inhibition in vivo at 5 µM (Rattus norvegicus [14]): 26.4%
- inhibition in vivo at 15 µM (Rattus norvegicus [15]): 24.2%
- inhibition in vivo at 5 µM (Rattus norvegicus [16]): 70.7%
- inhibition in vivo at 15 µM (Rattus norvegicus [17]): 77%
- inhibition in vivo at 50 µM (Rattus norvegicus [18]): 91.8%
- Activity (SH-SY5Y [9]): Tde
- Activity (SH-SY5Y [10]): Tde
- MEC (Rattus norvegicus [11]): 0.1 µM
